Laboratory results reported in ChEMBL document CHEMBL3091329, “Discovery of tetrahydroisoquinoline-based CXCR4 antagonists” (ACS Med Chem Lett, 2013).

Experiments:
[1] = biological target: T1, C-C chemokine receptor type 1 (Homo sapiens) (UniProt P32246); assay: Inhibition of CCR1 (unknown origin) at 10 uM relative to control
T1 sequence (whole entry): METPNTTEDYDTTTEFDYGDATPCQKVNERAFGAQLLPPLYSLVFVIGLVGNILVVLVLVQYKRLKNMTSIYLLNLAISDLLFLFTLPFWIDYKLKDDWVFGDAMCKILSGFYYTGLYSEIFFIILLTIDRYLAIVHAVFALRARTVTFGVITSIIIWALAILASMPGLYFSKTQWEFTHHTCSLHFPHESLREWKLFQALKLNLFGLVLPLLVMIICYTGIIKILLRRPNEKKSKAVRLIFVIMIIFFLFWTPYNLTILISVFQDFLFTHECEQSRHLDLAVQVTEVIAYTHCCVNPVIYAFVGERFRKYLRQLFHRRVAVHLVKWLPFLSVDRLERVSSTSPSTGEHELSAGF

[2] = Half life in rat liver microsomes at 1 uM incubated for 3 mins prior to NADPH addition by LC-MS/MS analysis; type: ADME
[3] = biological target: C-C chemokine receptor type 8 (Homo sapiens) (UniProt P51685); assay: Inhibition of CCR8 (unknown origin) at 10 uM relative to control
C-C chemokine receptor type 8 (Homo sapiens), sequence (P51685 whole entry): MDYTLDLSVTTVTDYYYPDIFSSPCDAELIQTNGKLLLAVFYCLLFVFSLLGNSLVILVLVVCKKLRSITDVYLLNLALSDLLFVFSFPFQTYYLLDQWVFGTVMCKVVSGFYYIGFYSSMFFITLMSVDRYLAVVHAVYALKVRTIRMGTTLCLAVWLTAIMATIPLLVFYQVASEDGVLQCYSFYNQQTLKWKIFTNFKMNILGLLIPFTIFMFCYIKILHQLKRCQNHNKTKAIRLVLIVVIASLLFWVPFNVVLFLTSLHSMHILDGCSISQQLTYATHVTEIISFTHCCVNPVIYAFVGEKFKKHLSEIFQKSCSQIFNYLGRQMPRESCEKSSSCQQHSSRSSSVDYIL

[4] = Plasma concentration in Harlan C57BL/6 mouse at 5 mg/kg, sc after 1 hr by LC/MS/MS analysis; type: ADME, organism-based; design: dose 5 mg/kg, route subcutaneous
Summary of the method: (§1)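 Harlan mice were given a single subcutaneous dose at 5, 10 or 20 mg/kg. Blood was sampled at multiple time points over about 8 h, and each sample was used for both total circulating WBC count and plasma drug level. Counts and concentrations were plotted against time for each dose.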

[5] = AUC (0 to infinity) in jugular pre-cannulated Harlan Sprague-Dawley rat at 2 mg/kg, iv; type: ADME, organism-based; design: time infinity, dose 2 mg/kg, route intravenous; details: plasma
[6] = system: Mus musculus; assay: Induction of WBC mobilization in sc dosed Harlan C57BL/6 mouse after 1 to 8 hrs by LC/MS/MS analysis; type: functional, organism-based; summary of the method: as §1
[7] = Aqueous solubility in PBS at 7.4 after 90 mins by nephelometric analysis; type: physicochemical; details: pH 7.4
[8] = biological target: T2, C-C chemokine receptor type 4 (Homo sapiens) (UniProt P51679); assay: Inhibition of CCR4 (unknown origin) at 10 uM relative to control
T2 sequence (whole entry): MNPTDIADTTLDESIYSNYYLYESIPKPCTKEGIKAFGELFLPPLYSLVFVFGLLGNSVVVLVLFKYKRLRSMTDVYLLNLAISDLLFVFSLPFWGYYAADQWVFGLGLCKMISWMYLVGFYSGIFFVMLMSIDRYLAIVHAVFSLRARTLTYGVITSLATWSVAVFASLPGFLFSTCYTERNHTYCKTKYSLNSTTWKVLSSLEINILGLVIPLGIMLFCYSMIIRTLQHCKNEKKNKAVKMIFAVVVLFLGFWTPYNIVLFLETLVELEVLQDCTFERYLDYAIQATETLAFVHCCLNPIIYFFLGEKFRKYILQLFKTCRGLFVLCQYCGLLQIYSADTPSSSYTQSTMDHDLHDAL

[9] = biological target: T3, C-X-C chemokine receptor type 1 (Homo sapiens) (UniProt P25024); assay: Inhibition of CXCR1 (unknown origin) at 10 uM relative to control
T3 sequence (whole entry): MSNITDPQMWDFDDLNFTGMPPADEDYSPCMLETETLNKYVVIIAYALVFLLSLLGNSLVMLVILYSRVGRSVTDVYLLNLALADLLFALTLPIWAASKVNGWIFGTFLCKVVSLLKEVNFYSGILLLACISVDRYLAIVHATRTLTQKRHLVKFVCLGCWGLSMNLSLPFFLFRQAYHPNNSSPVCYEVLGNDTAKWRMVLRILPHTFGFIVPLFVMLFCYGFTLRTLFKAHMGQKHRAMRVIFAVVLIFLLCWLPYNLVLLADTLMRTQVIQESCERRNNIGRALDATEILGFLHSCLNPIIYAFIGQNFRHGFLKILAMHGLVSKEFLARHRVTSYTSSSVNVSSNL

[10] = biological target: T4, C-X-C chemokine receptor type 2 (Homo sapiens) (UniProt P25025); assay: Inhibition of CXCR2 (unknown origin) at 10 uM relative to control
T4 sequence (whole entry): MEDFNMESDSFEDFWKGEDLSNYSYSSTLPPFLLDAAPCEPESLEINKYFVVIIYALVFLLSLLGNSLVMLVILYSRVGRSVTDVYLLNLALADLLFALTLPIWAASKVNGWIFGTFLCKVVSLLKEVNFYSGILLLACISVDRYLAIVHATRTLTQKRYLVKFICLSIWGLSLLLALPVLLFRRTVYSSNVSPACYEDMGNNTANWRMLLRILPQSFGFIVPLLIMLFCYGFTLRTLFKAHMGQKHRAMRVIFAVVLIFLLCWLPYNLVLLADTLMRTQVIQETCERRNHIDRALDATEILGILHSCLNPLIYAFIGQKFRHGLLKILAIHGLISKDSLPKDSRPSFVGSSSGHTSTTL

[11] = system: Liver microsome; assay: Intrinsic clearance in human liver microsomes at 1 uM incubated for 3 mins prior to NADPH addition by LC-MS/MS analysis; type: ADME; details: 0.05 h
[12] = system: Plasma; assay: Plasma concentration in Harlan C57BL/6 mouse at 5 to 20 mg/kg, sc after 6 to 8 hrs by LC/MS/MS analysis; type: ADME, organism-based; design: route subcutaneous; details: in vivo; summary of the method: as §1
[13] = Plasma concentration in Harlan C57BL/6 mouse at 10 mg/kg, sc after 1 hr by LC/MS/MS analysis; type: ADME, organism-based; design: dose 10 mg/kg, route subcutaneous; summary of the method: as §1
[14] = Cytotoxicity against human MAGI-CCR5 cells assessed as cell viability after 2 to 6 days by MTS assay; details: MAGI-CCR5 cells
[15] = biological target: T5, C-C chemokine receptor type 6 (Homo sapiens) (UniProt P51684); assay: Inhibition of CCR6 (unknown origin) at 10 uM relative to control
T5 sequence (whole entry): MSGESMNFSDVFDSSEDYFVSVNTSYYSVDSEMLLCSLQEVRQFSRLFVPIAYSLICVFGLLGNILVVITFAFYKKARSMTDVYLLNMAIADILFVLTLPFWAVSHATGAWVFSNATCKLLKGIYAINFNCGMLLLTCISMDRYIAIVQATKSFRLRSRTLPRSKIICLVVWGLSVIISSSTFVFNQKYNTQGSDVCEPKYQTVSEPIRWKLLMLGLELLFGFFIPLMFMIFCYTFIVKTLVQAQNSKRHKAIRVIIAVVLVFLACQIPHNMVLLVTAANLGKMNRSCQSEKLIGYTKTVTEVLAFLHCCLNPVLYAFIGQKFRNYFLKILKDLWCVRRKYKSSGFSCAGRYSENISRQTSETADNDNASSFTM

[16] = system: Liver microsome; assay: Intrinsic clearance in rat liver microsomes at 1 uM incubated for 3 mins prior to NADPH addition by LC-MS/MS analysis; type: ADME; details: 0.05 h
[17] = Half life in mouse liver microsomes at 1 uM incubated for 3 mins prior to NADPH addition by LC-MS/MS analysis; type: ADME, Microsome
[18] = biological target: C-X-C chemokine receptor type 6 (Homo sapiens) (UniProt O00574); assay: Inhibition of CXCR6 (unknown origin) at 10 uM relative to control
C-X-C chemokine receptor type 6 (Homo sapiens), sequence (O00574 whole entry, looked up): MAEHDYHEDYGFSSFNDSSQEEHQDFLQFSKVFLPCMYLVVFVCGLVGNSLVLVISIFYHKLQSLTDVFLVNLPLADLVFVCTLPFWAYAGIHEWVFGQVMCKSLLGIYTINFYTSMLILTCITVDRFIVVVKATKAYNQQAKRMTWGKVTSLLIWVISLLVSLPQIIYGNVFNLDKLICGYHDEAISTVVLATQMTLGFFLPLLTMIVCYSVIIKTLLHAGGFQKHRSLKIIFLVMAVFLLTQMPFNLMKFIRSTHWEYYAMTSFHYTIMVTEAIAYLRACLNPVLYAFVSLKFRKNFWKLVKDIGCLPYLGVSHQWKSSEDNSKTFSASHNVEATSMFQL

- inhibition [1]: < 10%
- half-life at 1 µM [2]: 39 min
- inhibition [3]: < 10%
- concentration at 1 h [4]: 725 ng/mL
- AUC(0-inf) [5]: 108 ng·h/mL
- solubility kinetic at […] [7]: > 274 µM
- inhibition [8]: < 10%
- inhibition [9]: < 10%
- inhibition [10]: < 10%
- CLH [11]: < 20 µL/min/mg
- Cp [12]: 87 ng/mL
- concentration at 1 h [13]: 1020 ng/mL
- inhibition [15]: < 10%
- CLH [16]: 35 µL/min/mg
- half-life at 1 µM [17]: 22 min
- inhibition [18]: < 10%
Compound: NCCCCN(C[C@H]1Cc2ccccc2CN1)[C@H]1CCCc2cccnc21
- Activity [6]: Dose-dependent effect
- CC50 [14]: > 10 µM
